From ChEMBL document CHEMBL4689842, “EUbOPEN Chemogenomics Library wave 1” (2021)
“And” between values parts separate entries of the source, which are not always exact repeats. Identical values can stand only once.

System: HEK-293T
Experiment: Multiplex assay against HEK293T;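 on Population Tubulin-Different-Phenotype (%): share of the cells with healthy nuclei that show this phenotype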
Type: toxicity, cell-based
Details: human
How it was run: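 Live cells carried four stains from seeding: Hoechst33342, BioTracker Green Microtubule Cytoskeleton Dye, MitoTracker Red and Annexin V Alexa Fluor 680. They were imaged on a CQ1 microscope at 37°C and 5% CO2 after compound addition. Using CellPathfinder machine-learning gating, cells were split into Hoechst high-intensity objects or normal cells, normal cells into healthy, pyknosed or fragmented nuclei, and pyknosed cells into mitotic or apoptotic; tubulin, mitochondrial-mass and membrane-permeability phenotypes are per cents of healthy-nucleus cells.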

[1] = 12 h, 1 µM, compound concentration 1 uM, replicate 1
[2] = 12 h, 1 µM, compound concentration 1 uM, replicate 2
[3] = 12 h, 10 µM, compound concentration 10 uM, replicate 1
[4] = 12 h, 10 µM, compound concentration 10 uM, replicate 2
[5] = 24 h, 1 µM, compound concentration 1 uM, replicate 1
[6] = 24 h, 1 µM, compound concentration 1 uM, replicate 2
[7] = 24 h, 10 µM, compound concentration 10 uM, replicate 1
[8] = 24 h, 10 µM, compound concentration 10 uM, replicate 2
[9] = 48 h, 1 µM, compound concentration 1 uM, replicate 1
[10] = 48 h, 1 µM, compound concentration 1 uM, replicate 2
[11] = 48 h, 10 µM, compound concentration 10 uM, replicate 1
[12] = 48 h, 10 µM, compound concentration 10 uM, replicate 2

Nc1c(C(=O)NCc2ccc(C(=O)NCCCC3CCCCC3)cc2)cnn1-c1ccccc1 [SR-318]
Population Apoptotic (%) [1]: 38% and 53% and 33% | Population Fragmented Nuclei (%) [1]: 11% and 10% | Population Healthy Nuclei (%) [1]: 45% and 28% and 41% | Population Hoechst High Intensity Objects (%) [1]: 13% and 14% and 11% | Population Membrane Permeable-Phenotype (%) [1]: 1% | Population Mitochondria Different-Phenotype (%) [1]: 68% and 75% and 77% | Population Mitotic Cells (%) [1]: 61% and 46% and 66% | Population Normal (%) [1]: 86% and 85% and 88% | Population Pyknosed Nuclei (%) [1]: 45% and 60% and 48% | Population Tubulin-Different-Phenotype (%) [1]: 37% and 47% and 50% | Total Cell Count [1]: 564 and 341 and 583 | Population Apoptotic (%) [2]: 8% and 14% and 10% | Population Fragmented Nuclei (%) [2]: 9% and 6% | Population Healthy Nuclei (%) [2]: 39% and 42% and 51% | Population Hoechst High Intensity Objects (%) [2]: 4% and 5% and 2% | Population Membrane Permeable-Phenotype (%) [2]: 8% and 6% and 4% | Population Mitochondria Different-Phenotype (%) [2]: 22% and 14% and 17% | Population Mitotic Cells (%) [2]: 91% and 85% and 89% | Population Normal (%) [2]: 95% and 94% and 97% | Population Pyknosed Nuclei (%) [2]: 51% and 47% and 41% | Population Tubulin-Different-Phenotype (%) [2]: 18% and 20% and 15% | Total Cell Count [2]: 208 and 203 and 249 | Population Apoptotic (%) [3]: 43% and 67% and 60% | Population Fragmented Nuclei (%) [3]: 13% and 17% and 12% | Population Healthy Nuclei (%) [3]: 21% and 14% and 18% | Population Hoechst High Intensity Objects (%) [3]: 16% and 13% and 15% | Population Membrane Permeable-Phenotype (%) [3]: 5% and 2% and 1% | Population Mitochondria Different-Phenotype (%) [3]: 97% and 100% and 94% | Population Mitotic Cells (%) [3]: 56% and 32% and 39% | Population Normal (%) [3]: 83% and 86% and 84% | Population Pyknosed Nuclei (%) [3]: 64% and 68% | Population Tubulin-Different-Phenotype (%) [3]: 90% and 89% and 92% | Total Cell Count [3]: 492 and 305 and 342 | Population Apoptotic (%) [4]: 42% and 40% and 53% | Population Fragmented Nuclei (%) [4]: 2% and 5% | Population Healthy Nuclei (%) [4]: 31% and 23% | Population Hoechst High Intensity Objects (%) [4]: 6% and 3% | Population Membrane Permeable-Phenotype (%) [4]: 7% and 4% | Population Mitochondria Different-Phenotype (%) [4]: 82% and 78% and 79% | Population Mitotic Cells (%) [4]: 57% and 59% and 46% | Population Normal (%) [4]: 93% and 96% | Population Pyknosed Nuclei (%) [4]: 66% and 62% and 70% | Population Tubulin-Different-Phenotype (%) [4]: 78% and 84% | Total Cell Count [4]: 272 and 248 and 191 | Population Apoptotic (%) [5]: 42% and 41% and 52% | Population Fragmented Nuclei (%) [5]: 12% and 10% and 16% | Population Healthy Nuclei (%) [5]: 40% and 46% and 27% | Population Hoechst High Intensity Objects (%) [5]: 15% and 12% | Population Membrane Permeable-Phenotype (%) [5]: 3% and 1% and 5% | Population Mitochondria Different-Phenotype (%) [5]: 71% and 56% and 69% | Population Mitotic Cells (%) [5]: 57% and 58% and 47% | Population Normal (%) [5]: 84% and 87% | Population Pyknosed Nuclei (%) [5]: 46% and 43% and 55% | Population Tubulin-Different-Phenotype (%) [5]: 48% and 34% and 54% | Total Cell Count [5]: 634 and 591 and 363 | Population Apoptotic (%) [6]: 11% and 13% and 5% | Population Fragmented Nuclei (%) [6]: 5% and 9% and 6% | Population Healthy Nuclei (%) [6]: 64% and 62% and 70% | Population Hoechst High Intensity Objects (%) [6]: 2% | Population Membrane Permeable-Phenotype (%) [6]: 7% | Population Mitochondria Different-Phenotype (%) [6]: 14% and 23% and 18% | Population Mitotic Cells (%) [6]: 88% and 86% and 94% | Population Normal (%) [6]: 97% | Population Pyknosed Nuclei (%) [6]: 30% and 27% and 22% | Population Tubulin-Different-Phenotype (%) [6]: 22% and 26% and 15% | Total Cell Count [6]: 245 and 241 and 330 | Population Apoptotic (%) [7]: 50% and 60% and 64% | Population Fragmented Nuclei (%) [7]: 18% and 20% | Population Healthy Nuclei (%) [7]: 22% and 16% and 17% | Population Hoechst High Intensity Objects (%) [7]: 19% and 15% and 14% | Population Membrane Permeable-Phenotype (%) [7]: 0% | Population Mitochondria Different-Phenotype (%) [7]: 98% and 97% and 96% | Population Mitotic Cells (%) [7]: 49% and 39% and 35% | Population Normal (%) [7]: 80% and 84% and 85% | Population Pyknosed Nuclei (%) [7]: 58% and 63% and 61% | Population Tubulin-Different-Phenotype (%) [7]: 94% and 86% and 90% | Total Cell Count [7]: 489 and 314 and 331 | Population Apoptotic (%) [8]: 61% and 57% and 59% | Population Fragmented Nuclei (%) [8]: 6% and 3% | Population Healthy Nuclei (%) [8]: 42% and 47% and 50% | Population Hoechst High Intensity Objects (%) [8]: 4% and 5% | Population Membrane Permeable-Phenotype (%) [8]: 3% and 1% and 2% | Population Mitochondria Different-Phenotype (%) [8]: 90% and 89% and 87% | Population Mitotic Cells (%) [8]: 38% and 42% and 40% | Population Normal (%) [8]: 95% and 94% | Population Pyknosed Nuclei (%) [8]: 50% and 49% and 46% | Population Tubulin-Different-Phenotype (%) [8]: 93% | Total Cell Count [8]: 222 and 291 and 281 | Population Apoptotic (%) [9]: 50% and 32% and 31% | Population Fragmented Nuclei (%) [9]: 17% and 13% and 15% | Population Healthy Nuclei (%) [9]: 35% and 64% and 52% | Population Hoechst High Intensity Objects (%) [9]: 15% and 9% and 12% | Population Membrane Permeable-Phenotype (%) [9]: 0% | Population Mitochondria Different-Phenotype (%) [9]: 46% and 27% and 47% | Population Mitotic Cells (%) [9]: 50% and 67% and 68% | Population Normal (%) [9]: 84% and 90% and 87% | Population Pyknosed Nuclei (%) [9]: 46% and 21% and 32% | Population Tubulin-Different-Phenotype (%) [9]: 28% and 25% and 40% | Total Cell Count [9]: 384 and 851 and 794 | Population Apoptotic (%) [10]: 20% and 10% and 15% | Population Fragmented Nuclei (%) [10]: 7% and 9% and 3% | Population Healthy Nuclei (%) [10]: 82% and 81% | Population Hoechst High Intensity Objects (%) [10]: 4% | Population Membrane Permeable-Phenotype (%) [10]: 3% and 1% | Population Mitochondria Different-Phenotype (%) [10]: 9% and 7% and 13% | Population Mitotic Cells (%) [10]: 79% and 89% and 84% | Population Normal (%) [10]: 95% | Population Pyknosed Nuclei (%) [10]: 10% and 9% and 15% | Population Tubulin-Different-Phenotype (%) [10]: 24% and 17% and 22% | Total Cell Count [10]: 386 and 610 and 321 | Population Apoptotic (%) [11]: 68% and 72% and 52% | Population Fragmented Nuclei (%) [11]: 28% and 25% | Population Healthy Nuclei (%) [11]: 22% and 19% and 26% | Population Hoechst High Intensity Objects (%) [11]: 13% and 18% and 16% | Population Membrane Permeable-Phenotype (%) [11]: 0% | Population Mitochondria Different-Phenotype (%) [11]: 98% and 96% and 95% | Population Mitotic Cells (%) [11]: 31% and 27% and 47% | Population Normal (%) [11]: 86% and 81% and 84% | Population Pyknosed Nuclei (%) [11]: 48% and 55% | Population Tubulin-Different-Phenotype (%) [11]: 98% and 94% and 82% | Total Cell Count [11]: 329 and 319 and 500 | Population Apoptotic (%) [12]: 66% | Population Fragmented Nuclei (%) [12]: 5% and 7% and 8% | Population Healthy Nuclei (%) [12]: 69% and 65% and 61% | Population Hoechst High Intensity Objects (%) [12]: 3% and 6% | Population Membrane Permeable-Phenotype (%) [12]: 2% and 1% | Population Mitochondria Different-Phenotype (%) [12]: 85% and 90% and 93% | Population Mitotic Cells (%) [12]: 33% | Population Normal (%) [12]: 96% and 93% | Population Pyknosed Nuclei (%) [12]: 25% and 26% and 30% | Population Tubulin-Different-Phenotype (%) [12]: 95% | Total Cell Count [12]: 373 and 318 and 253
